The values below come from ChEMBL document CHEMBL2331511, “Novel soluble myeloid cell leukemia sequence 1 (Mcl-1) inhibitor (E,E)-2-(benzylaminocarbonyl)-3-styrylacrylonitrile (4g) developed using a fragment-based approach” (Eur J Med Chem, 2013).

For data set [1], the target named is Induced myeloid leukemia cell differentiation protein Mcl-1 (Homo sapiens, UniProt Q07820, R263A). Nature of the data set: Binding affinity to his-tagged Mcl-1 R263A mutant (unknown origin) expressed in Escherichia coli BL21 (DE3) cells by ITC analysis. The essentials: (§1)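 Isothermal titration calorimetry at 25 °C in 20 mM Tris pH 8.0, 150 mM NaCl, 1% DMSO; twelve 3 μL injections of 300 μM ligand into 30 μM protein. Heats corrected against buffer-only titrations run the same way, and Kd obtained by integrating the raw data and fitting to a one-site model.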
Sequence of Induced myeloid leukemia cell differentiation protein Mcl-1 (Homo sapiens, UniProt Q07820, R263A) (Q07820 whole entry R263A): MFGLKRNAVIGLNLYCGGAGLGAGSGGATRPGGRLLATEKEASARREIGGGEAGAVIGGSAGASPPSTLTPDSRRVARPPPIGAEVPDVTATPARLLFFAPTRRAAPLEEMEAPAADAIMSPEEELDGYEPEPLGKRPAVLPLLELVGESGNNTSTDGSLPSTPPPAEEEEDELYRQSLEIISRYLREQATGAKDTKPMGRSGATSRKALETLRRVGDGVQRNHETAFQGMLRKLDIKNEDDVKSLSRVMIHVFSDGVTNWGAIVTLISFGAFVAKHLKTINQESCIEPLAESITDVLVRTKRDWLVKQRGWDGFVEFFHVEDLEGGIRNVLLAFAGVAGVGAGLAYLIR
A general note: In ITC the heat of successive injections is recorded.

In data set [2] the target is T1, Induced myeloid leukemia cell differentiation protein Mcl-1 (Homo sapiens, UniProt Q07820). Nature of the data set: Binding affinity to his-tagged Mcl-1 (unknown origin) expressed in Escherichia coli BL21 (DE3) cells by ITC analysis. An outline of the steps: as §1
T1 sequence (Q07820 whole entry): as the sequence (Q07820 whole entry R263A) above, with A263R counted along it
Data set [3] in a line: Solubility of the compound in 9:1 ratio of water:ethanol by HPLC analysis. Type of data set: physicochemical. As to conditions: 9:1 water:ethanol.
A further data set has as its system MCF7. Nature of the data set: Induction of apoptosis in human MCF7 cells after 48 hrs by annexin V flow cytometry. Type of data set: functional, cell-based. As to conditions: MCF7, 48 h. An outline of the steps:
(§2)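 Cells exposed to graded concentrations of ligand for 48 h; percentage of apoptotic cells measured by Annexin V flow cytometry, and IC50 taken from the concentration–response.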
For orientation: Flow cytometry measures light scatter and fluorescence of single cells or particles in a stream.

In data set [4] the test system is NCI-H23. Nature of the data set: Induction of apoptosis in human NCI-H23 cells after 48 hrs by annexin V flow cytometry. Type of data set: functional, cell-based. As to conditions: NCI-H23, 48 h. An outline of the steps:
as §2

Data set [5] can be described thus: Solubility of the compound in 100 % ethanol by HPLC analysis. Type of data set: physicochemical.
For data set [6], the target named is T1, Induced myeloid leukemia cell differentiation protein Mcl-1. Put plainly: Binding affinity to Mcl-1 (unknown origin) by two-dimensional [15N/1H] NMR analysis.
Another data set relates to HL-60. Nature of the data set: Induction of apoptosis in human HL60 cells after 48 hrs by annexin V flow cytometry. Type of data set: functional, cell-based. Particulars: HL-60, 48 h. The essentials:
as §2

For data set [7], the system named is NCI-H23. Put plainly: Ratio of IC50 for human HL60 cells to IC50 for human NCI-H23 cells. Type of data set: functional.
For a further data set, the system named is H22. Nature of the data set: Induction of apoptosis in mouse H22 cells after 48 hrs by annexin V flow cytometry. Type of data set: functional, cell-based. As to conditions: H22, 48 h. An outline of the steps:
as §2

Data set [8] deals with Apoptosis regulator Bcl-2 (Homo sapiens) (UniProt P10415). Put plainly: Binding affinity to recombinant human Bcl-2.
Sequence of Apoptosis regulator Bcl-2 (Homo sapiens) (P10415 whole entry): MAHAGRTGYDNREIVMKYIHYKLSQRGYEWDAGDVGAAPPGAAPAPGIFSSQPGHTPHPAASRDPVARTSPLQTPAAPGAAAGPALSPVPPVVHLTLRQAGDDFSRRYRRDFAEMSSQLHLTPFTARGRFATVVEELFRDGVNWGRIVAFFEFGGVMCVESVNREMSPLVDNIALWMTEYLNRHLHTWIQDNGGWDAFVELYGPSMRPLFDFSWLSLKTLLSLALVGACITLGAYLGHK
Another data set concerns the target Bcl-2-like protein 1 (Homo sapiens, UniProt Q07817). Put plainly: Binding affinity to Bcl-xL (unknown origin).

Values after ≈ are worked out from the molar mass of the structure shown. Active and inactive are the calls of the source. The rule behind the calls is not given here.

Sequence of Bcl-2-like protein 1 (Q07817 whole entry): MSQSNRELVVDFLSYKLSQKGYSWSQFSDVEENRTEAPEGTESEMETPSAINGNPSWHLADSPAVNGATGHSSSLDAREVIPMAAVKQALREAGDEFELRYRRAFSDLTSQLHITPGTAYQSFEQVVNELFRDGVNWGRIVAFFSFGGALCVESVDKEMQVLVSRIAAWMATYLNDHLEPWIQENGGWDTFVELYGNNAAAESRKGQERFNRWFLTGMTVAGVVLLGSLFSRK

Take `N#CCC(N)=O` [CYANOACETAMIDE]: the Kd is greater than 1000 µM in data set [1], 13.5 µM in data set [2] (read-out: Kd) and 13.5 µM in data set [2] (read-out: pKd (converted)).

For the compound `N#C/C(=C\C=C\c1ccccc1)C(N)=O`, the Kd is 46.2 µM in data set [1], 1.06 µM in data set [2] (read-out: Kd) and 1.07 µM in data set [2] (read-out: pKd (converted)).

`CCNC(=O)CC#N`: the Kd in [2] (read-out: Kd) is 6.65 µM; in [2] (read-out: pKd (converted)), 6.61 µM.

Regarding `N#C/C(=C\C=C\c1ccccc1)C(=O)NCc1ccccc1`, the solubility (in general, the concentration that dissolves in the medium under given conditions) in data set [3] was 200 µg/mL; in [5], 4000 µg/mL (≈ 13.9 mM). Moreover, the IC50 (usually the point on the concentration scale where inhibition reaches its midpoint) in the data set with MCF7 came to 5.4 µM; with NCI-H23 [4], 0.38 µM; with HL-60, 47.2 µM; in the data set with H22, 3.2 µM. Also, the Kd in data set [1] is 6.72 µM; in [2] (read-out: Kd), 0.16 µM; in data set [2] (read-out: pKd (converted)), 0.158 µM. In addition, the outcome in [6] was Active. Also, the “Ratio IC50” value in the data set on NCI-H23 [7] was determined as 100. Besides, in data set [8], the outcome was inactive.

For the compound `Cc1cc2c(C(C)C)c(O)c(O)c(C=O)c2c(O)c1-c1c(C)cc2c(C(C)C)c(O)c(O)c(C=O)c2c1O` [GOSSYPOL], the results for the Kd in [2] (read-out: Kd) and in [2] (read-out: pKd (converted)) were 2.65 µM and 2.63 µM, respectively.

`N#CCC(=O)NCc1ccccc1`: the values for the Kd in [1], in [2] (read-out: Kd) and in data set [2] (read-out: pKd (converted)) were 90.8 µM, 1.58 µM and 1.58 µM, respectively.

For `NC(=O)c1ccccc1C(=O)c1ccc(Sc2ccc(Cl)cc2)c([N+](=O)[O-])c1`, the affinity on Bcl-2-like protein 1, expressed as Ki, was 0.5 µM.

For the compound `CNC(=O)CC#N`, the values for the Kd in data set [2] (read-out: Kd) and in data set [2] (read-out: pKd (converted)) were 8.27 µM and 8.32 µM, respectively.

Regarding `COc1ccc(Oc2ccc3c(=C(C#N)C#N)c(=O)c4cccc2c43)cc1`, the Kd in [2] (read-out: Kd) is 4.93 µM; in data set [2] (read-out: pKd (converted)) it was 4.9 µM.

As to `C1CSCCN1` [THIOMORPHOLINE], in [2] (read-out: Kd), the Kd was greater than 1000 µM.

With `CCCNC(=O)CC#N`, the Kd is 4.28 µM in data set [2] (read-out: Kd) and 4.27 µM in data set [2] (read-out: pKd (converted)).

Regarding `N#Cc1c(-c2ccc3c(c2)OCO3)cc(-c2ccccc2O)[nH]c1=O`, the affinity at Bcl-2-like protein 1, expressed as Ki, was 5.1 µM.

As to `O=C(Nc1cc(S(=O)(=O)c2ccc(Cl)cc2)ccc1Cl)c1cc(Cl)cc(Br)c1O`, the affinity on Bcl-2-like protein 1, expressed as Ki, was 4.1 µM.

With `O=C1C(=O)c2cccc3cccc1c23` [ACENAPHTHOQUINONE], the figures for the Kd in data set [2] (read-out: Kd) and in data set [2] (read-out: pKd (converted)) were 325 µM and 324 µM, respectively.

As to `COC1=CC(c2cc3ccccc3[nH]2)=N/C1=C/c1[nH]cc(C)c1C`, the Ki (commonly the equilibrium dissociation constant of an inhibitor or competing ligand from its target) on Bcl-2-like protein 1 was determined as 4.69 µM.

As for `CC(C)c1ccc(Oc2ccc3c(=C(C#N)C#N)c(=O)c4cccc2c43)cc1`, the Kd in data set [2] (read-out: Kd) was 3.71 µM; in [2] (read-out: pKd (converted)), 3.72 µM.

As to `N#CC(C#N)=c1c(=O)c2cccc3c(Oc4ccc(Cl)cc4)ccc1c32`, the results for the Kd in data set [2] (read-out: Kd) and in [2] (read-out: pKd (converted)) were 4.24 µM and 4.27 µM, respectively.

Take `CCC(C)(C)c1ccc(Oc2ccc3c(=C(C#N)C#N)c(=O)c4cccc2c43)cc1`: the Kd in data set [2] (read-out: Kd) and in data set [2] (read-out: pKd (converted)) was 1.45 µM in each case.

With `N#CC(C#N)=c1c(=O)c2cccc3cccc1c32`, the figures for the Kd in [1], in data set [2] (read-out: Kd) and in data set [2] (read-out: pKd (converted)) were 51.4 µM, 52.3 µM and 52.5 µM, respectively.

`CCCC(CSc1ccccc1)Nc1ccc(S(=O)(=O)NC(=O)c2ccc(N3CCN(Cc4ccccc4-c4ccc(Cl)cc4)CC3)cc2)cc1[N+](=O)[O-]` (configuration not stated): the affinity at Bcl-2-like protein 1 corresponds to a Ki of 0.021 µM.

For the compound `N#C/C(=C\c1ccccc1)C(N)=O`, the Kd in data set [2] (read-out: Kd) was 2.21 µM; in [2] (read-out: pKd (converted)), 2.19 µM.

As to `N#CC1=C2C(=NC1=O)c1cccc3cccc2c13`, the figures for the Kd in [2] (read-out: Kd) and in data set [2] (read-out: pKd (converted)) were 1.83 µM and 1.82 µM, respectively.
